A selection: hits, their analogues and other compounds. The true share with any hit is near 4.1%.
Kir21 inh – inhibitors of mouse Kir2.1 inward-rectifier potassium channel | P35561 | HEK293-Kir2.1, FluxOR thallium flux fluorescence; stronger effect = lower value | B-score at 10 µM | 0.85% of 310,000 active | AID 1672;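 active = fluorescence ratio B-score at or below minus 3 SD of library scores, with starting-brightness B-score within 2 SD, cut at about -4.2 in these data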;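 also: channel flux triggered by added potassium and thallium sulfate stimulus; B-score of peak minus minimum fluorescence over baseline after thallium stimulus; more negative B-score means stronger Kir2.1 block with less thallium influx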
MrgX1 PAM – allosterically activates human MrgX1 receptor signaling | 0.63% of 310,000 active | B-score at 10 µM | MrgX1-HEK293, Fluo-4 calcium flux, FDSS; stronger effect = higher value | Q96LB2;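 active = plate-corrected calcium response at least 3 library SD above typical, normal starting fluorescence, not activating the receptor alone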;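 also: compound read alongside a low EC10 to EC30 dose of BAM8-22 agonist; peak minus trough fluorescence over baseline measured at the second addition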
Target sequence (Q96LB2 whole entry, looked up): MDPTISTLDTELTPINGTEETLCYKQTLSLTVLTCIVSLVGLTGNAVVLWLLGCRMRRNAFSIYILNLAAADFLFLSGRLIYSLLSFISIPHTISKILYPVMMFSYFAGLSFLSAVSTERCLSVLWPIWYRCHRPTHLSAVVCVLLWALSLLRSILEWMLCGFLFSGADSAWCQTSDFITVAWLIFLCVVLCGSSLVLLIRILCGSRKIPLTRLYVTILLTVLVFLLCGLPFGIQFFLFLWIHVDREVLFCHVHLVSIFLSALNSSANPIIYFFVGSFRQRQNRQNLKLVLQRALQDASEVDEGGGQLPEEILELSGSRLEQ
MrgX1 antagonist – antagonists of human MrgX1 receptor. MRGX1-HEK293 calcium flux, Fluo-4, BAM8-22 antagonism; stronger effect = lower value. B-score at 10 µM. 1.3% of 310,000 active. AID 588676;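 active = calcium-response B-score plate-corrected more than 3 library SD below zero, starting fluorescence within 5 deviations, no agonist response on first addition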;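 also: peak minus trough fluorescence over baseline after final BAM8-22 challenge near maximal dose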
RGS4 act – RGS4 potentiation or activation; HEK293 M3R/inducible RGS4, carbachol calcium flux Fluo4; stronger effect = lower value; B-score at 10 µM; 0.92% of 310,000 active; AID 463111;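 active = B-score of the integrated calcium signal more than 4 SD below the library mean, with starting fluorescence not abnormally high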;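 also: negative B-score means reduced calcium response which marks RGS4 activation or potentiation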
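Material: M3R-expressing HEK293 line, RGS4 induced by doxycycline | Schedule: Overnight RGS4 induction, 30 min dye load 37 °C, 20 min compound RT | Measured by: Fluo4 fluorescence kinetic imaging of calcium | Read-out: Integrated calcium ratio converted to B score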
MrgX1 ag – human MrgX1 receptor agonism, primary screen. MrgX1-HEK293 cells, Fluo-4 calcium fluorescence, agonist mode; stronger effect = higher value. B-score at 10 µM. 0.44% of 310,000 active. Q96LB2;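 active = calcium response B-score plate-corrected fluorescence ratio at least 3 library SD, with starting fluorescence B-score inside 5 SD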
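Test system: Stable human MrgX1 HEK293 cell line | Schedule: Overnight plating before 1 h dye loading | Read-out basis: Baseline-normalised fluorescence change ratio, B-scored | Detection: Kinetic calcium dye fluorescence, Fluo-4 NW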
RGS4 block – human RGS4 inhibition; B-score at 10 µM; HEK293 M3R/RGS4 inducible, Fluo-4 calcium flux; stronger effect = higher value; triggered by carbachol at its EC20; 0.45% of 310,000 active;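 active = B-score, a plate-corrected calcium signal, over three deviations above library mean, with baseline fluorescence within five deviations of library mean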;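 also: RGS4 expression induced by doxycycline in cells with stable M3 receptor; B-score is computed from the integrated fluorescence ratio over baseline after carbachol; higher B-score means a larger calcium signal and so more RGS4 inhibition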
Target sequence (P49798 whole entry, looked up): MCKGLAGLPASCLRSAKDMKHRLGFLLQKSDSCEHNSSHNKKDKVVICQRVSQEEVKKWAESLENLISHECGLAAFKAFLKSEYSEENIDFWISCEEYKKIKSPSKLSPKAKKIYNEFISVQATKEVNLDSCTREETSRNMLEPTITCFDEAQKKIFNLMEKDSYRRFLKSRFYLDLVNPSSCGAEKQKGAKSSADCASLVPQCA
MrgX1 antag conf – confirmation of human MrgX1 receptor antagonists; shares compounds with MrgX1 antagonist; MrgX1-HEK293, BAM8-22 calcium flux, Fluo-4; stronger effect = lower value; remaining BAM8-22 calcium response % of control (stronger effect = lower value), % at 10 µM; 19% of 2,300 active;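 active = remaining agonist calcium response no higher than 100% minus 3 SD of agonist-only control wells, with starting fluorescence near control levels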;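 also: agonist BAM8-22 given at a near maximal EC90 to ECmax level; peak minus minimum fluorescence divided by baseline after agonist addition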
HEK293 Ca flux – counter-screen for MrgX1 antagonists: effect in parental HEK293 cells | Fluo-4 calcium fluorescence, FDSS | 2% of 4,000 active | fluorescence ratio F(max-min)/F0 at 10 µM | shares compounds with MrgX1 antagonist;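 active = duplicate-averaged calcium fluorescence ratio at least three times the standard deviation of buffer wells, a nonspecific response in parental cells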
HEK293 Ca counter – counter-screen for MrgX1 allosteric activators: effect in parental HEK293 cells. shares compounds with MrgX1 antagonist. parental HEK293 calcium flux, Fluo-4 fluorescence ratio; stronger effect = higher value. fluorescence ratio F(max-min)/F0 at 10 µM. 0.4% of 4,000 active;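 active = calcium fluorescence ratio, averaged over duplicates, at least 3 SD of the buffer-well ratio, meaning a nonspecific response in receptor-free cells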;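 also: untransfected parental HEK293 lacking MrgX1 used as counterscreen for MrgX1 allosteric activators; fluorescence change taken during the second addition on a kinetic imager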
HEK293 Ca cntr2 – activity in parental HEK293 cells lacking MrgX1 receptor. shares compounds with MrgX1 antagonist. Fluo-4 calcium fluorescence (FDSS); stronger effect = higher value. fluorescence ratio F(max-min)/F0 at 10 µM. 8.7% of 4,000 active. AID 624115;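 active = calcium fluorescence ratio at least three times the spread of buffer wells, meaning a non-specific response in parental cells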
Hits are given with their value; n = inactive; x = not tested or not shown.

SMILES | Kir21 inh | MrgX1 PAM | MrgX1 antagonist | RGS4 act | MrgX1 ag | RGS4 block | MrgX1 antag conf | HEK293 Ca flux | HEK293 Ca counter | HEK293 Ca cntr2
COc1ccccc1NC(=O)C1=C(C)Nc2nc(-c3cccs3)nn2C1c1cccnc1 (centres undefined) | n | n | -5.2 | n | n | n | n | n | n | n
O=C(Nc1ccc2oc(-c3ccccc3)nc2c1)c1cc(-n2cnnc2)ccc1Cl | n | n | n | n | n | n | x | x | x | x
CCN(CC)Cc1c(C(=O)OC(C)C)nnn1-c1nonc1N | n | n | n | n | n | n | x | x | x | x
c1ccc2cc(Cn3ccnc3)ccc2c1 | n | n | n | n | n | n | x | x | x | x
CS(=O)(=O)N1CCCC(C(=O)NCc2ccco2)C1 (centres undefined) | n | n | -5.1 | n | n | n | n | n | n | n
COC(=O)c1ccc(NC(=O)C2C3C=CC(O3)C2C(=O)O)cc1 (centres undefined) | n | n | -8.7 | n | n | n | n | n | n | n
CCOc1ccc(C2C(C#N)=C(N)Oc3cc(C)n(CCN(C)C)c(=O)c32)cc1OCC (centres undefined) | n | n | -4.5 | n | n | n | n | n | n | n
Cc1ccc(S(=O)(=O)CCC(=O)OCC(=O)c2cc(C)ccc2C)cc1 | n | n | n | n | n | n | x | x | x | x
COCC(=O)n1nc(-c2ccc(Cl)cc2)nc1NCc1ccc(F)cc1 | n | n | -4.9 | n | n | n | 81% | n | n | n
CCOc1ccc(NC(=O)CSc2nc(O)c(C)c(=O)n2-c2ccc(F)cc2)cc1 | n | n | n | n | n | n | x | x | x | x
Nc1nc(/C=C/c2ccc(F)cc2)nc(-c2ccccc2O)n1 | n | n | -6.8 | n | n | n | 84% | n | n | n
COc1ccc(-c2csc(Nc3ncccn3)n2)cc1C | n | n | n | n | n | n | x | x | x | x
O=C1NCC(NC(=O)C(F)(F)F)c2cc3c(cc21)OCO3 (centres undefined) | n | n | n | n | n | n | x | x | x | x
Cn1c(SCC(=O)Nc2cc(Cl)cc(Cl)c2)nnc1-c1ccc2nonc2c1 | n | n | n | n | n | n | x | x | x | x
COC(=O)c1cc(=O)n2c(-c3ccccc3)csc2n1 | n | n | n | n | n | n | x | x | x | x
CC1(c2ccc(OC(F)F)cc2)NC(=O)N(CC(=O)Nc2ccc3c(c2)OCO3)C1=O (centres undefined) | n | n | -6.3 | n | n | n | n | n | n | n
CCCOc1cc(CC(=O)NCc2ccco2)ccc1OC | n | n | n | n | n | n | x | x | x | x
Cc1csc(Nc2ccc(Cl)cc2)n1 | n | n | n | n | n | n | x | x | x | x
COc1ccc(OCC(=O)Nc2ccc(C)cc2)cc1 | n | n | n | n | n | n | x | x | x | x
CCN(CC(=O)NC(C)(C)C)Cc1cc(=O)n2c(-c3ccccc3)csc2n1 | n | n | -4.7 | n | n | n | n | n | n | n
Cn1c(C(=O)N2CCc3ccccc3C2)cc2c(=O)n3ccccc3nc21 | n | n | -5.8 | n | n | n | n | n | n | n
O=C1C(C=NCc2ccco2)=C(O)c2ccccc21 | n | n | -8.6 | n | n | n | n | n | n | n
Cc1ccc(NC(=O)NC2CCCc3ccccc32)cc1 (centres undefined) | n | n | -5.3 | n | n | n | n | n | n | n
Cc1ccc(-c2csc(N(CCO)CCCn3c(C(F)(F)F)nc4cc(C(F)(F)F)ccc43)n2)cc1 | n | n | n | n | n | n | x | x | x | x

Assay outcomes deposited in PubChem by Johns Hopkins Ion Channel Center.
